Measurements collected from several papers.
Target: Alpha-2A adrenergic receptor (ADRA2A, Homo sapiens, UniProt P08913)
Residues used in one study (P08913 1-465): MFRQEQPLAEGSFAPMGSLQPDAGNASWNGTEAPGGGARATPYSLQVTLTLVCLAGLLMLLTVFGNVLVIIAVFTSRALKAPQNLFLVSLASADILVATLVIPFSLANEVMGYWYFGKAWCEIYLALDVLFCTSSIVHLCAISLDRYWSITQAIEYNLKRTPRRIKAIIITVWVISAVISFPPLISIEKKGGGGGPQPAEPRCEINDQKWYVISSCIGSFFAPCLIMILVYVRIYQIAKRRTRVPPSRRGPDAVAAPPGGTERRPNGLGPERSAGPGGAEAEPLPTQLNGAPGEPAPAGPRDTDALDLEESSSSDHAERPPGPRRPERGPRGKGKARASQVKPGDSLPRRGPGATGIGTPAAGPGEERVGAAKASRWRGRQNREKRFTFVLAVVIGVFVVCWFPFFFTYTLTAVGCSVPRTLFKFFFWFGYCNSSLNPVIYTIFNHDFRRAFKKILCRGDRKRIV

N#CC1(c2ccccn2)CCN(Cc2cc(C(=O)O)c(=O)n3ccccc23)CC1 gave an inhibition of -25.7% (cell-free assay; 10 µM).
With CC(C)N1CCC[C@H]1CNC(=O)c1cn(C2CCCC2)c(=O)c2c1c1ccccc1n2C the inhibition was 37% (ligand displacement, radioligand; 10 µM).
The inhibition of COc1ccc(S(=O)(=O)N2CCCCC2)cc1C is reported as less than 30% (ligand displacement, radioligand; 10 µM).
For Clc1ccc2c(C3CCN(CCc4c[nH]c5ccccc45)CC3)c[nH]c2c1, the inhibition was 82% (ligand displacement, radioligand; 10 µM).
For Nc1ncc(-c2nc(N3CCOCC3)nc(N3CCOCC3)n2)c(C(F)F)n1, the remaining signal was 114% (cell-free assay, radioligand; 10 µM).
With CC(C)Cn1cnc2c(N)nc3ccccc3c21 the inhibition was 58% (ligand displacement, radioligand; 10 µM).
COCc1c(-c2cc3cc(C)cc(OC)c3s2)c2c(N)ncnn2c1CN1CCNC(=O)C1 has an inhibition of 26% (ligand displacement, radioligand; 10 µM).
With O=C(Nc1cccnn1)N1CCN([C@@H]2CCOc3cc(C(F)(F)F)ccc32)CC1 the inhibition was 7% (ligand displacement; 20 µM).
Cc1c(N2CCNCC2)nc2ccc(Br)cc2c1C(=O)NC[C@H](CCC(=O)O)c1ccccc1Cl has an inhibition of 65% (ligand displacement; 10 µM).
